The values that follow come from PubChem BioAssay.

Active and inactive are the calls of the source.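 Rule for the calls, unless noted: active = viability loss from added drug above about 55%, and viability with drug at most 40%, in both replicates (limit read from the data, passing the limit was not always enough); inconclusive = both conditions met in only one replicate; inactive = neither replicate meets both conditions.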

The nature of assay [1]: Her2 expression decrease, cell viability multiplex – SKBR3 breast tumor cells, AlphaScreen, ATP viability, primary screen (AID 461;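 active = Her2 level under about 52% in both replicate screens, with viability over 70% of control, limit read from the data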;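 for Her2 level: lower value means less Her2 protein in the cells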;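 for viability: percent of carrier control wells set as 100% viability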). The settings on record: SKBR3 Her2 protein level, 18-24 h, measured here: SKBR3 viability, ATP luminescence, at 10 µM. On the technique in general: In Alpha technology, singlet oxygen from a donor bead excites a nearby acceptor bead.
In assay [2] the target is Receptor tyrosine-protein kinase erbB-2 (Homo sapiens) (UniProt P04626). Described as above. The settings on record: 18-24 h, at 10 µM, stronger effect = lower value.
Chain of Receptor tyrosine-protein kinase erbB-2 (Homo sapiens) (P04626 whole entry, looked up): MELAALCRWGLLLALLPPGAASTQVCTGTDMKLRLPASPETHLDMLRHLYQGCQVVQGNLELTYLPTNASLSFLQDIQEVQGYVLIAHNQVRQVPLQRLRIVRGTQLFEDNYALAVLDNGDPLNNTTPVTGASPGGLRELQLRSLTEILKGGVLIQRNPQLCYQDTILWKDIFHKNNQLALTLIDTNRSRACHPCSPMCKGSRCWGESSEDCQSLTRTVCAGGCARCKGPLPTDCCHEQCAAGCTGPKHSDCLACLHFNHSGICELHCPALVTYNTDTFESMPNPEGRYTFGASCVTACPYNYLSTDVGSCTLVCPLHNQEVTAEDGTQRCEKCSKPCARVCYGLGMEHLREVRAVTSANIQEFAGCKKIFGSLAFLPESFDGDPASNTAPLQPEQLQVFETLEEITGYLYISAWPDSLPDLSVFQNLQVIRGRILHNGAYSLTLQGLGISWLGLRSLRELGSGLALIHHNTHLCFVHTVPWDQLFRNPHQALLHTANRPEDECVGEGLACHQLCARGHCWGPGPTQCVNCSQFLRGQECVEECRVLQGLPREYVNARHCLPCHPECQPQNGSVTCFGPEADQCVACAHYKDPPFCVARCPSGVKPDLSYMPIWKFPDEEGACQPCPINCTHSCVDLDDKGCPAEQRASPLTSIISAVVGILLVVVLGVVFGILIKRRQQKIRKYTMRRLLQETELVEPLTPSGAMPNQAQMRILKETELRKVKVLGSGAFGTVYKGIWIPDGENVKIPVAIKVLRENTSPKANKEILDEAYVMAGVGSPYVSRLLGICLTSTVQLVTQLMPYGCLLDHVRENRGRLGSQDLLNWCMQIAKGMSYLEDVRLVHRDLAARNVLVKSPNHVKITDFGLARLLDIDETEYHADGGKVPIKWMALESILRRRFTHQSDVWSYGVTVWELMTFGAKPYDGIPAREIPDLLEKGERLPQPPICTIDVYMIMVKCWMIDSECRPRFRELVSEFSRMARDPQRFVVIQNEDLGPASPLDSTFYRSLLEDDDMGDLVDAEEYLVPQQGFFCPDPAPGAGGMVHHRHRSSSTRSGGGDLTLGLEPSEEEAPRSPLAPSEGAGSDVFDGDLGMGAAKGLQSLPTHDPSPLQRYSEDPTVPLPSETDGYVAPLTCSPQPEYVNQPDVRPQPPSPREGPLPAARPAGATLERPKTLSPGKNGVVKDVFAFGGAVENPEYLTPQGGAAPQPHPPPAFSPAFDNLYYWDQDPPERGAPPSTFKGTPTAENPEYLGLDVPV
Assay [3] can be described thus: reduced viability of SK-BR-3 breast cancer cells – cell-based, 24 h, human, pilot screen (AID 572;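 active = viability at or below 10% of carrier control in both of two separate runs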;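 note: compound exposure lasted between 18 and 24 h rather than exactly 24 h; 100% = carrier-treated control wells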). The settings on record: SK-BR-3 viability, CellTiter-Glo luminescence, at 10 µM, stronger effect = lower value.
A short description of assay [4]: HUVEC growth inhibition – cell-based, human, primary screen (AID 575;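 active = viability at or below 30% in both replicate assays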;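 note: 100% = median of untreated cell wells with 0.1% DMSO on each plate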). The conditions noted are these: HUVEC proliferation, CellTiter-Glo luminescence, 72 h; at 10 µM; stronger effect = lower value. The gist of the method: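 Assay system: primary human umbilical vein endothelial cells / Buffer or medium: endothelial basal medium with 2% FBS plus growth supplements / Compound dosing: one dose, 10 µM final, 0.1% DMSO / Timing: 72 h treatment at 37 °C / Signal: CTG luminescence / Benchmarks: 32 DMSO-only cell-control wells (high), 32 MePR drug-control wells (low) per plate / Plate: collagen-coated 384-well format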
(In ATP-based viability assays light output follows the ATP content of the culture.)

A short description of assay [5]: H69AR cell proliferation blockers – human, duplicate replicates, primary screen (AID 580;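 active = viability at or under a set limit in both replicates, limit being median viability minus 3 SD, cut at about 48% in these data, passing the limit was not always enough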;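 note: 100% = mean luminescence of untreated wells and 0% = no signal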). The conditions noted are these: H69AR lung tumor cells viability, ATP luminescence, 72 h; at 10 µM; stronger effect = lower value.
Assay [6] in a line: MRP1 drug-resistance reversers in H69AR cells – cell-based, doxorubicin co-treatment, pilot screen (AID 601). The settings on record: CellTiter-Glo, 72 h, at 10 µM; for differential viability (reversal): stronger effect = higher value.
A short description of assay [7]: yeast transport mutant growth inhibition pilot in 384-well plates, post-Golgi transport modulator project (AID 636; in the data active = inhibition above about 31%). The settings on record: absorbance 615 nm, about 18 h, stronger effect = higher value.
Assay [8] can be described thus: growth suppression of yeast trafficking mutant, preliminary HTS, modulators of trafficking downstream of Golgi apparatus project, 1536-format plate, OD 615 nm (AID 637; in the data active = inhibition above about 30%). The settings on record: yeast transport mutant growth, absorbance 615 nm, 18 h; stronger effect = higher value.
The mark [9] stands for this setting: H69AR cells + 2 uM doxorubicin, measured here: viability with 2 uM doxorubicin, stronger effect = lower value.
[10] abbreviates: H69AR cells, compound alone cytotoxicity.

A word on the viability: it is a read-out of living cells in per cent, often relative to untreated cells. By inhibition is commonly meant the change of the read-out against control, counted positive when it falls. For the molecule `CCNC(=O)Cn1cnc2c1c(=O)n(C)c(=O)n2C`, the viability is 108% in assay [1]; 108% (inactive) in assay [3]; 112% (inactive) in assay [4]; 96.2% (inactive) in assay [5]; 98.2% in assay [6] (setting [9]); 96.2% in assay [6] (setting [10]). The Her2 level in assay [2] was 108% (inactive). Also, in assay [6] (H69AR cells + 2 uM doxorubicin), the differential viability (reversal) is -1.97% (inactive). The inhibition in assay [7] is -4.74% (inactive); in assay [8] it was 5.25% (inactive).
For the molecule `COCc1ccccc1Cn1cnc2c1c(=O)n(C)c(=O)n2C`, the viability in assay [1] is 99%; in assay [3], 99% (inactive); in assay [4], 85.8% (inactive); in assay [5], 101% (inactive); in assay [6] (setting [9]), 92.7%; in assay [6] (setting [10]) it was 101%. Besides, the Her2 level in assay [2] is 77.5% (inactive). In addition, in assay [6] (H69AR cells + 2 uM doxorubicin), the differential viability (reversal) is 8.8% (inactive). In addition, the inhibition in assay [7] is -5% (inactive); in assay [8] it was 0.49% (inactive).
For the molecule `COCCn1c(SCC(=O)Nc2cccc(OC)c2)nnc1-c1ccccc1`, the viability in assay [1] is 101%; in assay [3], 101% (inactive); in assay [4], 90.1% (inactive); in assay [5], 103% (inactive); in assay [6] (setting [9]) it was 96.6%; in assay [6] (setting [10]) it was 103%. Moreover, in assay [2], the Her2 level is 99.5% (inactive). Besides, the differential viability (reversal) in assay [6] (H69AR cells + 2 uM doxorubicin) is 6.8% (inactive). Moreover, the results for the inhibition in assay [7] and in assay [8] were -3.51% (inactive) and 4.43% (inactive), respectively.
As to `CCOc1ccc(C2/C(=C(/O)c3ccc(OC)cc3)C(=O)C(=O)N2c2cc(C)on2)cc1OC` (stereo not given), the viability is 85% in assay [1]; 85% (inactive) in assay [3]; 82.3% (inactive) in assay [4]; 89.4% (inactive) in assay [5]; 99.7% in assay [6] (setting [9]); 89.4% in assay [6] (setting [10]). In assay [2], the Her2 level is 144% (inactive). Besides, the differential viability (reversal) in assay [6] (H69AR cells + 2 uM doxorubicin) was -10.3% (inactive). Moreover, the values for the inhibition in assay [7] and in assay [8] were 1.45% (inactive) and 10.7% (inactive), respectively.
Take `CNC(=O)c1ccc(N(Cc2ccccc2C)S(C)(=O)=O)cc1`: the viability in assay [1] was 98%; in assay [3], 98% (inactive); in assay [4], 102% (inactive); in assay [5], 93.6% (inactive); in assay [6] (setting [9]) it was 92.7%; in assay [6] (setting [10]) it was 93.6%. In addition, the Her2 level in assay [2] is 102% (inactive). Moreover, in assay [6] (H69AR cells + 2 uM doxorubicin), the differential viability (reversal) is 0.93% (inactive). The inhibition was -3.87% (inactive) in assay [7] and -2.95% (inactive) in assay [8].
On to `CCc1nnc(NC(=O)C2CCN(c3nccc(C)n3)CC2)s1`, for which the viability in assay [1] was 112%; in assay [3], 112% (inactive); in assay [4] it was 100% (inactive); in assay [5] it was 99.5% (inactive); in assay [6] (setting [9]), 93.9%; in assay [6] (setting [10]) it was 99.5%. Moreover, the Her2 level in assay [2] is 93% (inactive). The differential viability (reversal) in assay [6] (H69AR cells + 2 uM doxorubicin) was 5.65% (inactive). Further, the values for the inhibition in assay [7] and in assay [8] were -6.22% (inactive) and -2.17% (inactive), respectively.
In the case of `CC(CN1CCN(C)CC1)OC(=O)c1ccc(Cl)cc1Cl` (stereo not given), the viability in assay [1] was 127%; in assay [3], 127% (inactive); in assay [4], 88.6% (inactive); in assay [5], 102% (inactive); in assay [6] (setting [9]), 88.2%; in assay [6] (setting [10]) it was 102%. Further, the Her2 level in assay [2] is 90.5% (inactive). The differential viability (reversal) in assay [6] (H69AR cells + 2 uM doxorubicin) is 14% (inactive). In addition, the inhibition in assay [7] was -4.53% (inactive); in assay [8] it was 10% (inactive).
With `C=CCSC1=C(C#N)C(c2ccccc2Cl)CC(=O)N1` (stereo not given), the viability in assay [1] is 72%; in assay [3], 72% (inactive); in assay [4], 103% (inactive); in assay [5], 96.5% (inactive); in assay [6] (setting [9]), 95.1%; in assay [6] (setting [10]), 96.5%. In addition, in assay [2], the Her2 level is 85.5% (inactive). In addition, the differential viability (reversal) in assay [6] (H69AR cells + 2 uM doxorubicin) was 1.45% (inactive). For the same molecule, the values for the inhibition in assay [7] and in assay [8] were 0.27% (inactive) and -2.26% (inactive), respectively.
On to `Cc1ccc(CCNC(=O)C2CCN(S(=O)(=O)c3ccc4c(c3)CCC(=O)N4)CC2)cc1`, for which the viability is 98.5% in assay [1]; 98.5% (inactive) in assay [3]; 44.2% (inactive) in assay [4]; 79.9% (inactive) in assay [5]; 69.3% in assay [6] (setting [9]); 79.9% in assay [6] (setting [10]). For the same molecule, the Her2 level in assay [2] was 100% (inactive). In addition, the differential viability (reversal) in assay [6] (H69AR cells + 2 uM doxorubicin) was 10.6% (inactive). The inhibition in assay [7] is -0.67% (inactive); in assay [8] it was -6.07% (inactive).
`CCc1nc(SCC(=O)Nc2nccs2)c2oc3ccccc3c2n1`: the viability in assay [1] was 91%; in assay [3], 91% (inactive); in assay [4], 109% (inactive); in assay [5], 37.4% (active); in assay [6] (setting [9]), 42.6%; in assay [6] (setting [10]), 37.4%. For the same molecule, the Her2 level in assay [2] was 87.5% (inactive). Also, the differential viability (reversal) in assay [6] (H69AR cells + 2 uM doxorubicin) was -5.17% (inactive). Besides, the inhibition in assay [7] was -7.43% (inactive); in assay [8] it was -7% (inactive).
On to `O=C1CCNc2cc3ccccc3cc21`, for which the viability is 73.5% in assay [1]; 73.5% (inactive) in assay [3]; 61.7% (inactive) in assay [4]; 70.5% (inactive) in assay [5]; 70% in assay [6] (setting [9]); 70.5% in assay [6] (setting [10]). For the same molecule, the Her2 level in assay [2] was 84% (inactive). In addition, the differential viability (reversal) in assay [6] (H69AR cells + 2 uM doxorubicin) is 0.425% (inactive). Further, the inhibition is -8.9% (inactive) in assay [7] and 1.27% (inactive) in assay [8].
Take `COc1cc(CNc2ccc(N3CCOCC3)c(C(=O)O)c2)ccc1OCC(N)=O`: the viability is 106% in assay [1]; 106% (inactive) in assay [3]; 97.4% (inactive) in assay [4]; 99.9% (inactive) in assay [5]; 99.1% in assay [6] (setting [9]); 99.9% in assay [6] (setting [10]). In addition, the Her2 level in assay [2] was 102% (inactive). For the same molecule, the differential viability (reversal) in assay [6] (H69AR cells + 2 uM doxorubicin) was 0.83% (inactive). Also, the inhibition in assay [7] was -4.67% (inactive); in assay [8] it was -2.13% (inactive).
Regarding `COc1ccc(C)cc1NC(=O)CSc1nnnn1Cc1ccccc1`, the viability in assay [1] was 83%; in assay [3] it was 83% (inactive); in assay [4], 82.1% (inactive); in assay [5], 96.8% (inactive); in assay [6] (setting [9]) it was 90.8%; in assay [6] (setting [10]), 96.8%. The Her2 level in assay [2] was 96.5% (inactive). In assay [6] (H69AR cells + 2 uM doxorubicin), the differential viability (reversal) is 6% (inactive). The inhibition was -1.49% (inactive) in assay [7] and -2.62% (inactive) in assay [8].
In the case of `COc1cc(CC(=O)Nc2ncc(C)s2)cc(OC)c1OC`, the viability in assay [1] is 109%; in assay [3], 109% (inactive); in assay [4], 90.8% (inactive); in assay [5], 91.5% (inactive); in assay [6] (setting [9]), 88.8%; in assay [6] (setting [10]) it was 91.5%. Moreover, the Her2 level in assay [2] is 96% (inactive). Besides, the differential viability (reversal) in assay [6] (H69AR cells + 2 uM doxorubicin) was 2.69% (inactive). Also, the inhibition in assay [7] was -3.2% (inactive); in assay [8] it was 5.74% (inactive).
For `CC(C)=CCCC(C)NC(=O)NC1CCCCC1` (stereo not given), the viability in assay [1] is 91%; in assay [3], 91% (inactive); in assay [4], 106% (inactive); in assay [5], 107% (inactive); in assay [6] (setting [9]), 88.6%; in assay [6] (setting [10]) it was 107%. The Her2 level in assay [2] is 94% (inactive). For the same molecule, the differential viability (reversal) in assay [6] (H69AR cells + 2 uM doxorubicin) was 18% (inactive). For the same molecule, the inhibition in assay [7] was -5.33% (inactive); in assay [8], 2.74% (inactive).
In the case of `CN1CCCC(OC(=O)COc2ccc(Br)cc2)C1` (stereo not given), the viability was 93.5% in assay [1]; 93.5% (inactive) in assay [3]; 91.4% (inactive) in assay [4]; 89.7% (inactive) in assay [5]; 92.5% in assay [6] (setting [9]); 89.7% in assay [6] (setting [10]). In addition, the Her2 level in assay [2] was 108% (inactive). Further, in assay [6] (H69AR cells + 2 uM doxorubicin), the differential viability (reversal) is -2.85% (inactive). Moreover, the inhibition in assay [7] was -0.8% (inactive); in assay [8], -1.48% (inactive).
